Activity calls are given as the source filed them. The rule behind the calls is not given here.
Key:
Calvarial osteoblast [1] = test: Induction of osteogenesis in BALB/c mouse calvarial osteoblast cells using PNPP as substrate assessed as increase in ALP activity at 0.1 to 10 nM measured after 48 hrs by spectrophotometry; assay type: functional, cell-based; conditions: Calvaria, dose 0.1-10 nM
Summary of the method: (§1)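 Neonatal BALB/c calvarial osteoblasts, 2 × 10³ cells per well, adhered 24 h, then exposed to compounds (1 pM to 1 μM range) in osteoblast differentiation medium for 48 h. Cells frozen overnight at −80 or −20 °C, thawed at 37 °C to expose ectoenzyme; p-nitrophenyl phosphate added and ALP activity read at 405 nm. Untreated cells as control.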

Calvarial osteoblast [2] = test: Cytotoxicity in BALB/c mouse calvarial osteoblast cells at 0.001 to 1000 nM incubated for 48 hrs by MTT assay; assay type: toxicity, cell-based, Calvaria; conditions: 1 µM, dose 0.001-1000 nM
Summary of the method: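 Primary calvarial osteoblasts from 1–2 day old BALB/c pups (collagenase/dispase digests, α-MEM with 10% FBS) seeded at 2 × 10³ per well. MTT added for 4 h at 37 °C, formazan dissolved in DMSO, absorbance read at 570 nm.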

Calvarial osteoblast [3] = test: Induction of osteogenesis in BALB/c mouse calvarial osteoblast cells using PNPP as substrate assessed as increase in ALP activity at 0.001 to 10 nM measured after 48 hrs by spectrophotometry; assay type: functional, cell-based; conditions: Calvaria, dose 0.001-10 nM; summary of the method: as §1
[4] = Induction of osteogenesis in BALB/c mouse MSC cells assessed as increase in mineral nodule formation at 0.001 nM treated for 21 days with compound refreshment for every 48 hrs by Alizarin red S staining based analysis relative to control; assay type: functional; conditions: time 21 day
Summary of the method: (§2)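 Bone marrow cells were flushed from the long bones of 6–8-week-old BALB/c mice and seeded at 2 × 10⁶ per well. Medium: 10% FBS, 100 nM dexamethasone, 50 μg mL⁻¹ ascorbic acid and 10 mM β-glycerophosphate. Compound and medium were renewed every 48 h for 21 days. Cells were fixed in 4% paraformaldehyde and stained with Alizarin red (pH 4.2). Stain was eluted with 10% cetylpyridinium chloride for 1 h and read at 595 nm versus control.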

[5] = Induction of osteogenesis in BALB/c mouse MSC cells assessed as increase in mineral nodule formation at 0.1 nM treated for 21 days with compound refreshment for every 48 hrs by Alizarin red S staining based analysis relative to control; assay type: functional; conditions: time 21 day; summary of the method: as §2
Calvarial osteoblast [6] = test: Induction of cell proliferation of BALB/c mouse calvarial osteoblast cells at 0.1 nM incubated for 48 hrs by MTT assay relative to control; assay type: functional, Calvaria
Summary of the method: (§3)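 Primary calvarial osteoblasts from 1–2-day-old neonatal BALB/c pups, released by dispase/collagenase digestion and grown in α-MEM with 10% FBS. Seeded at 2 × 10³ cells per well, treated after 24 h for 48 h in α-MEM with 5% FBS, 10 mM β-glycerophosphate and 50 μg mL⁻¹ ascorbic acid. MTT added for 4 h at 37 °C, formazan dissolved in DMSO, absorbance read at 570 nm versus untreated cells.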

Calvarial osteoblast [7] = test: Induction of cell proliferation of BALB/c mouse calvarial osteoblast cells at 0.001 nM incubated for 48 hrs by MTT assay relative to control; assay type: functional, Calvaria; summary of the method: as §3

Row | Structure (SMILES) | Activity (Calvarial osteoblast [1]) | Activity (Calvarial osteoblast [2]) | Activity (Calvarial osteoblast [3]) | Activity [4] | Activity [5] | Activity (Calvarial osteoblast [6]) | Activity (Calvarial osteoblast [7])
1 | COc1cc(OC)c(-c2cc(-c3ccc(Cl)cc3)nc(N)n2)cc1OC | Active | Non-Toxic | – | – | – | – | –
2 | CCCCCC(=O)Nc1nc(-c2ccc(Br)cc2)cc(-c2cc(OC)c(OC)cc2OC)n1 | – | Non-Toxic | Active | ~24% | ~25% | ~25% | ~22%
3 | CCCCCC(=O)Nc1nc(-c2ccc(Cl)cc2)c(Cl)c(-c2cc(OC)c(OC)cc2OC)n1 | Active | Non-Toxic | – | – | ~27% | – | ~18%
